The text below walks through data of the M2OR odorant receptor database.

Holding throughout (settings): stereoisomer not certain
One experiment addresses T1, UniProt Q8VG53.
T1 sequence (whole entry): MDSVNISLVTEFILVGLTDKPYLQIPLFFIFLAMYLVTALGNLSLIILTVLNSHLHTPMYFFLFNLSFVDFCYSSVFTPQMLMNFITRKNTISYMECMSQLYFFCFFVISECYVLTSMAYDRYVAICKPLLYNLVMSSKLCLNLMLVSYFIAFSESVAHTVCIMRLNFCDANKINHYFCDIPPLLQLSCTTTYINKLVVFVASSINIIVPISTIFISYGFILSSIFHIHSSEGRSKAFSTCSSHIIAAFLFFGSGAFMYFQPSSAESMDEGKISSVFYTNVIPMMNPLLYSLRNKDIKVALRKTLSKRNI
The gist of the method: (§1)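 Whether a receptor–molecule pair is responsive (active) rests on the original authors' judgment that its measured signal was statistically different from baseline. Pairs without that judgment are non-responsive (inactive). Sources used varied assay methods, commonly transient luciferase assays in mammalian cell lines.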

The target in the next experiment is T2, UniProt Q8VG64.
T2 sequence (whole entry): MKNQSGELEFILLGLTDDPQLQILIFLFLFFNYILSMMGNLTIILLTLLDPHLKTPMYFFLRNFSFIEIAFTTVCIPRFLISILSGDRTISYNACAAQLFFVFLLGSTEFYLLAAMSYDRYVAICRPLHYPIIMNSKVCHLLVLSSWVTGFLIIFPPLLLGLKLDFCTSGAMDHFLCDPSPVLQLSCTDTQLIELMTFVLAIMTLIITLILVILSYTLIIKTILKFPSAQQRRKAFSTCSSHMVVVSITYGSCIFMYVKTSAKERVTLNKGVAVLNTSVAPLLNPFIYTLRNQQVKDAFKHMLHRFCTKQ
The gist of the method:
as §1

The next experiment addresses T3, UniProt Q8VG77.
T3 sequence (whole entry): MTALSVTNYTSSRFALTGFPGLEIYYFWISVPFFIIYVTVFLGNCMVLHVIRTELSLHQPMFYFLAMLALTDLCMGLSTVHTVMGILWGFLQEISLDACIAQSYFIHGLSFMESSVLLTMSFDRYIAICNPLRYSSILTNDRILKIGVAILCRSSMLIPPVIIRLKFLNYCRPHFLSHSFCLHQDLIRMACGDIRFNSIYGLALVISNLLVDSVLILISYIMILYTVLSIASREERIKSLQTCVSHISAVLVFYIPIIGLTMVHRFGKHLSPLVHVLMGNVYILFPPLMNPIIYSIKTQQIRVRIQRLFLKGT
The gist of the method: as §1

A further experiment has as its target T4, UniProt Q8VG96.
T4 sequence (whole entry): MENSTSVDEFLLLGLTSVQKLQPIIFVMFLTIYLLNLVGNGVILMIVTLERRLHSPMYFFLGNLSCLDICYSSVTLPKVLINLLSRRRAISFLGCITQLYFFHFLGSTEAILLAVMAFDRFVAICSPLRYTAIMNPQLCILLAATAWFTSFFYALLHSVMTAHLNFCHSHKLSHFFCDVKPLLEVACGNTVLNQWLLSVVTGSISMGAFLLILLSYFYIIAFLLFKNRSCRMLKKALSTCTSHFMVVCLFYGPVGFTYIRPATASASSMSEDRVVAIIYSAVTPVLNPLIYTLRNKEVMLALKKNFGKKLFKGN
The gist of the method:
as §1

The target of a further experiment is T5, UniProt Q8VGB9.
T5 sequence (whole entry): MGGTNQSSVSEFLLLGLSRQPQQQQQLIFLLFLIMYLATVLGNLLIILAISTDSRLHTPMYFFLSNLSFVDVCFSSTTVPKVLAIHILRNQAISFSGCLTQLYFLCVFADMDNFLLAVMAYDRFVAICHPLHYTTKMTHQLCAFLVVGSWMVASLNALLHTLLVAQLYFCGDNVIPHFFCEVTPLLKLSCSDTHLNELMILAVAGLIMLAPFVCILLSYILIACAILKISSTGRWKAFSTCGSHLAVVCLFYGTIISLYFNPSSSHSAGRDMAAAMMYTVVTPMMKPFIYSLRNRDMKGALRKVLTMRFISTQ
The gist of the method: as §1

A further experiment deals with T6, UniProt Q8VGC6.
T6 sequence (whole entry): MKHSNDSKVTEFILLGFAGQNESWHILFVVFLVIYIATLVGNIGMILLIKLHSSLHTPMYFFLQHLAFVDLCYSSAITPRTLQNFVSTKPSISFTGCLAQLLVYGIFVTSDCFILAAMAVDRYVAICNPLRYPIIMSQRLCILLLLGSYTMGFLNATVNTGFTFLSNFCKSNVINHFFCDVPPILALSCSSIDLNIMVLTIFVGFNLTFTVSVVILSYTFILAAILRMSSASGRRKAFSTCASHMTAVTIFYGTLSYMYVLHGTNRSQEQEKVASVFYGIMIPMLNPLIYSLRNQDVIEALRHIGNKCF
The gist of the method: as §1

Another experiment has as its target T7, UniProt Q8VGD7.
T7 sequence (whole entry): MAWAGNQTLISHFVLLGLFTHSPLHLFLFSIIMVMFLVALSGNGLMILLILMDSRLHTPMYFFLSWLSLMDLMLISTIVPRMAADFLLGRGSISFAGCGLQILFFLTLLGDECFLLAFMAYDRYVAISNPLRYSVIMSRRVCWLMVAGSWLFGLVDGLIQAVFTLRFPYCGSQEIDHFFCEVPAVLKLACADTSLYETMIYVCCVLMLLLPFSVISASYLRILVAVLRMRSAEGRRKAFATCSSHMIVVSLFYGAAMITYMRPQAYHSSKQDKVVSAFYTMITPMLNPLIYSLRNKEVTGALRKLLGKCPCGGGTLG
The method in brief:
as §1

The target of another experiment is T8, UniProt Q8VGH1.
T8 sequence (whole entry): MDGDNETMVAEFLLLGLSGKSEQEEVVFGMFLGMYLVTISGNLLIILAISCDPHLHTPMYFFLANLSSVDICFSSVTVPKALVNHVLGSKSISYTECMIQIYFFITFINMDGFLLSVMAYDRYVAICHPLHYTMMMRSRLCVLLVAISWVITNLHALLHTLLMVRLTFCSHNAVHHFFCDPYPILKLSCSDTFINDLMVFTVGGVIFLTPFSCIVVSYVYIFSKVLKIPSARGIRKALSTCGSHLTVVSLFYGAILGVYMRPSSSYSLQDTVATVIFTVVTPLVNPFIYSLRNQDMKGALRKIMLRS
The method in brief: as §1

The next experiment has as its target T9, UniProt Q8VGJ1.
T9 sequence (whole entry): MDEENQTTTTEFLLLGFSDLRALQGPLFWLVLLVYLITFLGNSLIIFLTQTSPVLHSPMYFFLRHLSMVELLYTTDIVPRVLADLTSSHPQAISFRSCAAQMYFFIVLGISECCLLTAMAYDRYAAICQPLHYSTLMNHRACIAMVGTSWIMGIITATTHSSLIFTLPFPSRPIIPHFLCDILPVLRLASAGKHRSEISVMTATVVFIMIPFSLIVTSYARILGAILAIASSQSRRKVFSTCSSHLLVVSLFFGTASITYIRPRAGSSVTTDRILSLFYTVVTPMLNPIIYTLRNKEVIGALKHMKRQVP
The method in brief: as §1

In another experiment the target is T10, UniProt Q8VGJ3.
T10 sequence (whole entry): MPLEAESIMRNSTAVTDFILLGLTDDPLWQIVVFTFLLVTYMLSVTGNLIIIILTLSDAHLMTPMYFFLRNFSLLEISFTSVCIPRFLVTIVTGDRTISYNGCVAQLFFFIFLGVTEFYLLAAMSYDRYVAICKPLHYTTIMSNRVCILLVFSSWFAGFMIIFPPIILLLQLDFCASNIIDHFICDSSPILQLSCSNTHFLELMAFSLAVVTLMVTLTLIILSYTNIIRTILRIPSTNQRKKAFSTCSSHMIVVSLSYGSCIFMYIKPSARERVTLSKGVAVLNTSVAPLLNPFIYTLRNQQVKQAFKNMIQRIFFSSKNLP
The method in brief:
as §1
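Note: active if original authors judged signal statistically different from baseline.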

For the molecule `O=c1cc(O)c2ccccc2o1`, the “odorant receptor agonist call” value with UniProt Q8VG53, with UniProt Q8VG64, in the experiment with UniProt Q8VG77, with UniProt Q8VG96, in the experiment with UniProt Q8VGB9 and with UniProt Q8VGC6 was “inactive” each time. For the same molecule, the “odorant receptor agonist call” value in the experiment with UniProt Q8VGD7, with UniProt Q8VGH1, with UniProt Q8VGJ1 and in the experiment with UniProt Q8VGJ3 was “inactive” in each case.
Take `Oc1ccccc1Br`: the “odorant receptor agonist call” value with UniProt Q8VG53, with UniProt Q8VG64, with UniProt Q8VGB9, with UniProt Q8VGC6 and with UniProt Q8VGJ3 was “inactive” in each case.
As to `O=Cc1ccc2c(c1)OCO2`, the “odorant receptor agonist call” value with UniProt Q8VG53, in the experiment with UniProt Q8VG64, with UniProt Q8VGB9, with UniProt Q8VGC6 and in the experiment with UniProt Q8VGJ3 was “inactive” each time.
Turning to `COc1ccc(C=O)cc1`, the “odorant receptor agonist call” value in the experiment with UniProt Q8VG53, in the experiment with UniProt Q8VG64, in the experiment with UniProt Q8VGB9, in the experiment with UniProt Q8VGC6 and with UniProt Q8VGJ3 was “inactive” in each case.
Regarding `C=CCc1ccccc1`, the “odorant receptor agonist call” value in the experiment with UniProt Q8VG77, in the experiment with UniProt Q8VG96, with UniProt Q8VGC6, with UniProt Q8VGD7, with UniProt Q8VGH1 and with UniProt Q8VGJ1 was “inactive” in each case.
Consider `CCC1CCC(=O)O1` (configuration not stated), for which the “odorant receptor agonist call” value with UniProt Q8VG77, in the experiment with UniProt Q8VG96, with UniProt Q8VGD7, with UniProt Q8VGH1 and with UniProt Q8VGJ1 was “inactive” each time. Further, the “odorant receptor agonist call” value in the experiment with UniProt Q8VGC6 is “active”.
For the molecule `O=Cc1ccccc1`, the “odorant receptor agonist call” value in the experiment with UniProt Q8VG53, with UniProt Q8VG64, in the experiment with UniProt Q8VGB9 and with UniProt Q8VGC6 was “inactive” in each case. For the same molecule, in the experiment with UniProt Q8VGJ3, the “odorant receptor agonist call” value was “active”.
With `C=C(C)C1CC=C(C=O)CC1` (configuration not stated), the “odorant receptor agonist call” value in the experiment with UniProt Q8VG53, with UniProt Q8VG64, with UniProt Q8VGC6 and with UniProt Q8VGJ3 was “inactive” each time. The “odorant receptor agonist call” value with UniProt Q8VGB9 is “active”.
Regarding `CSSC`, the “odorant receptor agonist call” value with UniProt Q8VG53, with UniProt Q8VG64, with UniProt Q8VGB9, with UniProt Q8VGC6 and with UniProt Q8VGJ3 was “inactive” throughout.
For the molecule `CC(C=O)Cc1ccc2c(c1)OCO2` (configuration not stated), the “odorant receptor agonist call” value in the experiment with UniProt Q8VG53, in the experiment with UniProt Q8VG64, with UniProt Q8VGB9 and with UniProt Q8VGJ3 was “inactive” in each case. For the same molecule, in the experiment with UniProt Q8VGC6, the “odorant receptor agonist call” value was “active”.
`CCCCC(Br)C(=O)O` (configuration not stated): the “odorant receptor agonist call” value with UniProt Q8VG53, in the experiment with UniProt Q8VG64, in the experiment with UniProt Q8VGB9, with UniProt Q8VGC6 and with UniProt Q8VGJ3 was “inactive” throughout.
For `C=CCOC(=O)Cc1ccccc1`, the “odorant receptor agonist call” value with UniProt Q8VG53, in the experiment with UniProt Q8VG64, with UniProt Q8VG77, in the experiment with UniProt Q8VG96, with UniProt Q8VGB9 and with UniProt Q8VGD7 was “inactive” throughout. In addition, the “odorant receptor agonist call” value in the experiment with UniProt Q8VGH1, with UniProt Q8VGJ1 and in the experiment with UniProt Q8VGJ3 was “inactive” in each case. Also, the “odorant receptor agonist call” value with UniProt Q8VGC6 is “active”.
As to `CCCCCCC(Br)C(=O)O` (configuration not stated), the “odorant receptor agonist call” value with UniProt Q8VG53, with UniProt Q8VG64, with UniProt Q8VGB9, with UniProt Q8VGC6 and with UniProt Q8VGJ3 was “inactive” each time.
In the case of `O=CC=Cc1ccccc1`, the “odorant receptor agonist call” value with UniProt Q8VG53, in the experiment with UniProt Q8VG64, in the experiment with UniProt Q8VGB9, with UniProt Q8VGC6 and with UniProt Q8VGJ3 was “inactive” each time.
Turning to `Cc1ccc(OC(=O)Cc2ccccc2)cc1`, the “odorant receptor agonist call” value with UniProt Q8VG53, with UniProt Q8VG64, in the experiment with UniProt Q8VGB9, with UniProt Q8VGC6 and with UniProt Q8VGJ3 was “inactive” in each case.
As for `OCc1ccc2c(c1)OCO2`, the “odorant receptor agonist call” value with UniProt Q8VG53, in the experiment with UniProt Q8VG64, with UniProt Q8VGB9, in the experiment with UniProt Q8VGC6 and in the experiment with UniProt Q8VGJ3 was “inactive” throughout.
